From ChEMBL document CHEMBL2429786, “New serotonin 5-HT1A receptor agonists endowed with antinociceptive activity in vivo” (J Med Chem, 2013)
Activity calls are given as the source filed them. No cut-off for these calls is given here.

Legend:
[1] = Intrinsic clearance in human liver microsomes at 1 to 5 uM by HPLC-MS analysis; format: ADME, Microsome; conditions: read-out: CLH
Summary of the method: (§1)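 Incubation mixtures pre-equilibrated at 37 °C with NADPH and MgCl2, then rat or human liver microsomes added to start the reaction. Aliquots were withdrawn and quenched at several time points, and percent parent remaining was measured by HPLC-MS and plotted against time. t1/2 was taken from the slope of peak area over time and used to calculate CLint.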

[2] = molecular target: T1, 5-hydroxytryptamine receptor 1A (Rattus norvegicus, UniProt P19327); assay: Displacement of [3H]-8-OH-DPAT from 5-HT1A receptor in Sprague-Dawley rat cerebral cortex after 15 mins; format: tissue-based
T1 sequence (P19327 whole entry): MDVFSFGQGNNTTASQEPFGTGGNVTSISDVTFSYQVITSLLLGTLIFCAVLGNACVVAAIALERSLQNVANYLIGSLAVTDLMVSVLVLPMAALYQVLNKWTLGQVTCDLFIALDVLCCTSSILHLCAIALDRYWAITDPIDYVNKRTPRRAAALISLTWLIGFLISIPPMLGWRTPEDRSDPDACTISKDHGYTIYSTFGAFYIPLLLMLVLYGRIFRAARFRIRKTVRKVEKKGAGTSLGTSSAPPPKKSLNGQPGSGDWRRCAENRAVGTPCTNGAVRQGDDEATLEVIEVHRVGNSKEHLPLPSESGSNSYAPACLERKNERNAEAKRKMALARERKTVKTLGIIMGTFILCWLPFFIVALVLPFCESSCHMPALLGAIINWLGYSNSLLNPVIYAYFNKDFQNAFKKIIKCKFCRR

[3] = molecular target: T2, 5-hydroxytryptamine receptor 3A (Rattus norvegicus, UniProt P35563); assay: Displacement of [3H]LY 278584 from 5-HT3 receptor in Sprague-Dawley rat cerebral cortex after 30 mins; format: tissue-based
T2 sequence (P35563 whole entry): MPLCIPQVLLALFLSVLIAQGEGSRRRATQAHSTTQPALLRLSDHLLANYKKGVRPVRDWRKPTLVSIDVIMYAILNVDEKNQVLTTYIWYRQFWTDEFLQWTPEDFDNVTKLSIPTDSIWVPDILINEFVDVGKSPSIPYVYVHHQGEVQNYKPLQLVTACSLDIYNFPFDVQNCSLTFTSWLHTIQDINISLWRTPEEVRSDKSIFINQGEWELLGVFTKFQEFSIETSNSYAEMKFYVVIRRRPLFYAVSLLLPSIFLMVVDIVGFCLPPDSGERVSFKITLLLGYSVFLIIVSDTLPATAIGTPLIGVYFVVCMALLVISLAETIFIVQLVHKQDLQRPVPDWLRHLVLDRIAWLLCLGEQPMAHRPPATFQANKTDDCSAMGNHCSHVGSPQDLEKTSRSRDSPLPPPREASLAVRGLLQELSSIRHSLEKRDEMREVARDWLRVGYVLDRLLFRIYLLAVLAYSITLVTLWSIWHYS

Homo sapiens [4] = species on record: Homo sapiens; assay: Displacement of [3H]CGP54626 from GABAB receptor (unknown origin) at 1 uM after 120 mins
Mus musculus [5] = assay: Antinociceptive activity in CD-1 mouse assessed as reduction of formalin-induced paw licking activity at 3 mg/kg, ip administered 15 mins prior to formalin-challenge measured after 15 to 30 mins; format: functional, organism-based; set-up: dose 3 mg/kg
[6] = molecular target: Adrenergic receptor alpha-2 (Homo sapiens) (UniProt P08913+P18825+P18089); assay: Displacement of [3H]RX 821002 from alpha2-adrenergic receptor (unknown origin) at 1 uM after 60 mins
Mus musculus [7] = species on record: Mus musculus; assay: Hypothermic activity in Swiss mouse assessed as change in rectal temperature after 60 mins; format: functional; conditions: 1 h, read-out: MED
Homo sapiens [8] = species on record: Homo sapiens; assay: Displacement of [3H]DADLE from delta2 opioid receptor (unknown origin) at 1 uM after 120 mins
[9] = Half life in Sprague-Dawley rat liver microsomes at 1 to 5 uM by HPLC-MS analysis; format: ADME, Microsome; summary of the method: as §1
Mus musculus [10] = assay: Antinociceptive activity in CD-1 mouse assessed as reduction of formalin-induced paw licking activity at 30 mg/kg, po administered 30 mins prior to formalin-challenge measured after 5 mins; format: functional, organism-based; set-up: dose 30 mg/kg
Mus musculus [11] = assay: Antinociceptive activity in CD-1 mouse assessed as reduction of formalin-induced paw licking activity at 30 mg/kg, po administered 30 mins prior to formalin-challenge measured after 15 to 30 mins; format: functional, organism-based; set-up: dose 30 mg/kg
[12] = Intrinsic clearance in Sprague-Dawley rat liver microsomes at 1 to 5 uM by HPLC-MS analysis; format: ADME, Microsome; conditions: read-out: CLH; summary of the method: as §1
[13] = molecular target: 5-hydroxytryptamine receptor 2A (Rattus norvegicus, UniProt P14842); assay: Displacement of [3H]ketanserin from 5-HT2A receptor in Sprague-Dawley rat frontal cortex after 15 mins; format: tissue-based
5-hydroxytryptamine receptor 2A, sequence (P14842 whole entry): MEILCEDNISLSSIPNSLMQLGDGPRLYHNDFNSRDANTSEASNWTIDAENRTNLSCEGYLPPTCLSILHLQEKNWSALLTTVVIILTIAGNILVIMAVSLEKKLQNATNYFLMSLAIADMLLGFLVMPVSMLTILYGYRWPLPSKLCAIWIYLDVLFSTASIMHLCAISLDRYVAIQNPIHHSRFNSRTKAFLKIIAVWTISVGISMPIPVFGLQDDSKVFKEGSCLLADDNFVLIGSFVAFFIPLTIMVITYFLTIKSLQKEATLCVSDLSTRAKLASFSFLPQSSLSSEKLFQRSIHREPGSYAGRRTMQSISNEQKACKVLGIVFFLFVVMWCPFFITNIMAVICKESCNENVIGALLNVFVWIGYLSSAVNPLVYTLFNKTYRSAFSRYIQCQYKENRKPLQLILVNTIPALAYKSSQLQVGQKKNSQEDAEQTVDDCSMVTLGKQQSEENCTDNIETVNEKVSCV

[14] = molecular target: T3, Muscarinic acetylcholine receptor M4 (Homo sapiens) (UniProt P08173); assay: Displacement of [3H]-4-DAMP from muscarinic M4 receptor (unknown origin) at 1 uM after 60 mins
T3 sequence (whole entry): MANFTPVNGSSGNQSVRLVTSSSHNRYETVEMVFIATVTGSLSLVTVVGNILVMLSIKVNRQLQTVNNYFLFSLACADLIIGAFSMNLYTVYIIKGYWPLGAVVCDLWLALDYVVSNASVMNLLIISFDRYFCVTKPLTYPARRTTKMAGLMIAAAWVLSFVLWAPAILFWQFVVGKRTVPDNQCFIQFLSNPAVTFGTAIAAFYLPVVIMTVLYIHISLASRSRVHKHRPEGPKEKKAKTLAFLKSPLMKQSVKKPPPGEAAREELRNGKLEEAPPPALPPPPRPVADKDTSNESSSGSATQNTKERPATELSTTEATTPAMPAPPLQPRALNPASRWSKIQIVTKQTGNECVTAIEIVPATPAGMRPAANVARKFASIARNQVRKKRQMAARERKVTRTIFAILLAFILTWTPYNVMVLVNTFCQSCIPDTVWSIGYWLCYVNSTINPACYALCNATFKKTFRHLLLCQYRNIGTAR

Homo sapiens [15] = species on record: Homo sapiens; assay: Displacement of [125I]Tyr11-somatostatin-14 from somatostatin receptor (unknown origin) at 1 uM after 60 mins
[16] = Half life in mouse liver microsomes at 1 to 5 uM by HPLC-MS analysis; format: ADME, Microsome
[17] = molecular target: Cannabinoid receptor 1 (Homo sapiens) (UniProt P21554); assay: Displacement of [3H]CP 55940 from CB1 receptor (unknown origin) at 1 uM after 120 mins
Cannabinoid receptor 1 (Homo sapiens), sequence (P21554 whole entry): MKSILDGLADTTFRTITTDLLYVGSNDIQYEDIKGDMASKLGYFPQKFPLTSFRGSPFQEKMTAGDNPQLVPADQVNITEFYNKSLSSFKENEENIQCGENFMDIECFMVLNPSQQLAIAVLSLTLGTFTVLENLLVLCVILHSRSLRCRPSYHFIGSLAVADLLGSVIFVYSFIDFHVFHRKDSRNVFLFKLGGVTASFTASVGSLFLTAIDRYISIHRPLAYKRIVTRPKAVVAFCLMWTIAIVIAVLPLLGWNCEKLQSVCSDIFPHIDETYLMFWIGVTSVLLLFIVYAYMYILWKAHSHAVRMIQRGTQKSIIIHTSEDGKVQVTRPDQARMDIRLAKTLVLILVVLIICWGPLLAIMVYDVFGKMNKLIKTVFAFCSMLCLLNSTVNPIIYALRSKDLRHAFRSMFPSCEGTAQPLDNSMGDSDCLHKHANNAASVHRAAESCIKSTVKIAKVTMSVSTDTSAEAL

Mus musculus [18] = assay: Antinociceptive activity in CD-1 mouse assessed as reduction of formalin-induced paw licking activity at 3 mg/kg, ip administered 15 mins prior to formalin-challenge measured after 5 mins in presence of 5-HT1A receptor antagonist WAY-100635; format: functional, organism-based; set-up: dose 3 mg/kg
[19] = molecular target: 5-hydroxytryptamine receptor 4 (Rattus norvegicus, UniProt Q62758); assay: Displacement of [3H]GR113808 from 5-HT4 receptor in Sprague-Dawley rat striatum after 30 mins
5-hydroxytryptamine receptor 4, sequence (Q62758 whole entry): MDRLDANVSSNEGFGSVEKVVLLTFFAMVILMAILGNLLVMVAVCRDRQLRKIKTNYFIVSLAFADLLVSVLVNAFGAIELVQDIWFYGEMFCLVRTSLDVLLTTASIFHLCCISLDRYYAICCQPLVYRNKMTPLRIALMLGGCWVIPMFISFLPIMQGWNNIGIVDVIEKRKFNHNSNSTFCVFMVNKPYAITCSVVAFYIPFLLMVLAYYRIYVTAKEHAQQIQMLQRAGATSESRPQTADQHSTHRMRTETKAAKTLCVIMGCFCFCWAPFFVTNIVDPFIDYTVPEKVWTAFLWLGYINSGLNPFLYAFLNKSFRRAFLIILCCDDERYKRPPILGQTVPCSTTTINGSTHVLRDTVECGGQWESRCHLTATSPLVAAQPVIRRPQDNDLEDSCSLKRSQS

CYP2D6 = CYP2D6 (Homo sapiens, UniProt P10635); assay: Inhibition of human recombinant microsomal CYP2D6 using {3-[2-(N,N-diethyl-N-methylamino)ethyl]-7-methoxy-4-methylcoumarin} as substrate assessed as remaining activity at 10 uM after 30 mins by spectrofluorimetric analysis relative to control; format: ADME; conditions: read-out: Activity
CYP2D6, sequence (P10635 whole entry): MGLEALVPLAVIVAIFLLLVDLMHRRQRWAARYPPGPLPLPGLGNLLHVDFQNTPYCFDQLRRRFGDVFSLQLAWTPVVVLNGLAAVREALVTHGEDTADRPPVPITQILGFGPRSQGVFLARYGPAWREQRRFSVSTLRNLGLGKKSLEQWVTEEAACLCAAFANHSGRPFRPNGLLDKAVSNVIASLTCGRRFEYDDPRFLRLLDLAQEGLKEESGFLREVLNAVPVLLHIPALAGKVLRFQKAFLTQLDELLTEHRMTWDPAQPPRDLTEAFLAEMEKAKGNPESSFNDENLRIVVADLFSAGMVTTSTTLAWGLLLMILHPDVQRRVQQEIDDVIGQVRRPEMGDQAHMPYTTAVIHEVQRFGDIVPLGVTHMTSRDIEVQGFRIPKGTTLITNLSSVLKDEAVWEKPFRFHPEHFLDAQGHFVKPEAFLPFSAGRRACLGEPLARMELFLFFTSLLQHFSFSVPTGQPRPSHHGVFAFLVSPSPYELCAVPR

Mus musculus [20] = assay: Antinociceptive activity in CD-1 mouse assessed as reduction of formalin-induced paw licking activity at 3 mg/kg, ip administered 15 mins prior to formalin-challenge measured after 5 mins; format: functional, organism-based; set-up: dose 3 mg/kg

CLint scaled at up to 5 µM [1]: 3.5 mL/min/kg | Ki [2]: 2.3 nM | Ki [3]: > 1000 nM | inhibition (Homo sapiens [4]): inactive | inhibition [6]: inactive | inhibition (Homo sapiens [8]): inactive | half-life at up to 5 µM [9]: 13.1 min | CLint scaled at up to 5 µM [12]: 107 mL/min/kg | Ki [13]: > 1000 nM | inhibition [14]: inactive | inhibition (Homo sapiens [15]): inactive | half-life at up to 5 µM [16]: 29.5 min | inhibition [17]: inactive | Ki [19]: > 1000 nM | activity at 0.5 h, 10 µM (CYP2D6): 18%
Structure (SMILES): CCOc1ccccc1OCCNCCCCN1C(=O)C2CCCN2C1=O.Cl (stereo unspecified)
Activity (Mus musculus [5]): Active | minimal effective dose (Mus musculus [7]): 0.875 mg/kg | Activity (Mus musculus [10]): Active | Activity (Mus musculus [11]): Active | Activity (Mus musculus [18]): inactive | Activity (Mus musculus [20]): Active
